Source: PubChem
Phagocyt inh – inhibitors of macrophage phagocytosis; J774A.1 macrophage IgG-bead phagocytosis, imaging; inhibition, % at 5 µM; 110,000 tested, 0.07% active; AID 1029;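 active means inhibition above the mean of the plate negative controls plus 5 SD, cut at about 13% in these data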;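 further: phagocytic index as fraction of beads internalized from green versus red external bead signal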
Yeast growth inh – reduces growth of yeast BB579 in restrictive medium; 140,000 tested, 0.51% active; S. cerevisiae BB579 growth, OD615, 48 h; inhibition, % at 10 µM;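 active means inhibition above a set limit, 3 SD over the mean compound inhibition, cut at about 44% in these data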
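Test system: Saccharomyces cerevisiae DeaD strain BB579, replicative lifespan model yeast | Buffer or medium: Restrictive CSMM-D medium | Doses: One dose, 10 µM compound with 0.25% DMSO | Incubation: 48 h exposure, 30 °C | Detection: Culture absorbance at 615 nm | Control set: Amphotericin B at 10 µg/mL as positive control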
Yeast lifespan up – yeast lifespan extension; S. cerevisiae growth with nicotinamide, OD615; deaD strain in restrictive glucose medium; inhibition of the nicotinamide effect, % at 10 µM; 130,000 tested, 0.68% active;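 active means inhibition above a set limit, placed 3 SD over the median of all compounds, cut at about 26% in these data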
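System: DeaD-strain S. cerevisiae / Buffer or medium: CSMM-D, restrictive glucose (dextrose) synthetic minimal medium / Probe or stimulus: nicotinamide, 1.5 mM, co-present with compound / Compound: one concentration, 10 µM, DMSO 0.25% / Incubation: 48 h compound exposure at 30 °C, humidified / Technique: optical density (absorbance) at 615 nm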
RAM network inh – blocks the yeast RAM network; S. cerevisiae dse1pr::URA3 reporter, 5-FOA growth OD615, 2 d; analog-sensitive cbk1-as2 kinase mutant strain; inhibition, % at 50 µM; 190,000 tested, 1.8% active;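 active means inhibition above a set limit, 3 SD over mean compound inhibition, cut at about 8.4% in these data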;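 further: inhibition rescues growth on 5-FOA so higher OD means more RAM inhibition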
Measles CPE – protection of cells from measles virus; Measles virus-infected cells, CPE protection, absorbance; protection (pct of control), % at 4 µM; 140,000 tested, 1.5% active; in the data active means protection mostly above about 24%, no sharp cut-off; inactive means mostly below about 26%
Hits are given with their value; n = inactive; x = not tested or not shown; [ ] = dose if it differs, or a comment. Sampled rows, rich in hits. Any-hit rate of the full collection: about 3.6%.

SMILES | Phagocyt inh | Yeast growth inh | Yeast lifespan up | RAM network inh | Measles CPE
O=[N+]([O-])c1ccccc1/C=C/C=N/Nc1ccc(S(=O)(=O)Nc2ccc(Cl)cc2)cc1[N+](=O)[O-] | x | x | x | n | x
Cc1ccc(OCCOC(=O)c2sc(=S)n(C)c2C)cc1 | x | x | x | n | x
Cc1ccc(S(=O)(=O)CCSc2nc(C)cc(C(F)(F)F)c2C#N)cc1 | x | n | x | 10.2 | n
CCOc1ccccc1N=CC1=C(O)CC(c2ccccc2)CC1=O (stereo not given) | x | x | x | 11 | x
Cn1c2ccccc2c(=O)c2c(=O)n(C3CCCCC3)c(-c3cccs3)nc21 | x | n | n | n | n
Fc1cccc(CSc2ccc3nnc(-c4cccnc4)n3n2)c1 | x | x | x | n | x
Cc1ccc(NC(=O)c2c(C(F)(F)F)nn(C)c2SCc2cccc(C(F)(F)F)c2)cc1C | x | n | n | n | n
O=c1c2ccccc2nc(CSc2ncnc3nc[nH]c23)n1-c1cccc(C(F)(F)F)c1 | n | n | n | n | 27
CCC(=O)Nc1cccc(NC(=O)CSc2nnnn2Cc2ccccc2)c1 | x | n | n | n | n
O=c1c2ccccc2nc2sc3ccccc3n12 | x | 85 | n | n | n
O=C(O)Cc1ccc(N=Cc2c(O)ccc3ccccc23)cc1 | n | n | 57 | n | n
N#Cc1cccc(N=Cc2c(O)ccc3ccccc23)c1 | n | n | 40 | n | n
CCCn1c(SCC(=O)Nc2cc(S(=O)(=O)N3CCOCC3)ccc2Cl)n[nH]c1=O | n | n | n | n | n
CCc1ccc(N/C(SC)=C(/C#N)C(N)=O)cc1 | x | n | n | n | 40
O=C(Nc1ccc(S(=O)(=O)N2CCCCC2)cc1)C1CCCN(C(=O)c2ccc(Cl)cc2)C1 (stereo not given) | n | n | n | n | n
CC(C)=NNc1nc2sc3c(c2c(=O)[nH]1)CC(C)(C)OC3 | n | n | n | n | n
COc1ccc(C2CC(c3ccc(Br)cc3)=NN2C(=O)CSC2=NCCS2)cc1 (stereo not given) | n | n | n | n | n
COc1ccc(-c2[nH]c3ccccc3c2SCCNC(=O)c2ccccc2)cc1 | x | n | n | n | 32.4
Cc1cc(C(=O)Nc2nnc(-c3ccccc3)s2)no1 | n | n | 27.5 | n | n
CCOc1cc(/C=N/N=C2/NC(=O)C(CC(=O)O)S2)ccc1OCc1ccccc1Cl (stereo not given) | x | x | x | n | x
CCOc1ccccc1Nc1nnc(C)c(=O)[nH]1 | n | n | n | n | 60
CCOC(=O)C1=C(N)OC2=C(C(=O)CCC2)C1c1ccc(C)s1 (stereo not given) | n | n | n | n | n
Cc1c(NC(=O)c2nn3c(C(F)(F)F)cc(-c4ccccc4)nc3c2Br)c(=O)n(-c2ccccc2)n1C | n | n | n | 8.6 | n
C=CCNCCOCCOc1ccccc1-c1ccccc1 | x | x | x | n | x
CCc1nc2c(c(=O)c3ccccc3n2C)c(=O)n1C1CCCCCC1 | n | n | 28 | n | n
SMILES | Phagocyt inh | Yeast growth inh | Yeast lifespan up | RAM network inh | Measles CPE
Cc1ccc(S(=O)(=O)N(Cc2ccc(Cl)cc2)c2ccccc2C(=O)NCc2ccco2)cc1 | n | n | n | 8.9 | n
CC(=O)Nc1ccc(OCC(O)Cn2c(CO)nc3ccccc32)cc1 (stereo not given) | x | x | x | n | x
CC(=O)c1ccc(-c2ccc(C(=O)N3CCCc4ccccc43)o2)cc1 | x | x | x | 9.4 | x
COc1ccc(NC(=O)CSc2nc3ccsc3c(=O)n2CCCCCC(=O)O)cc1 | x | x | x | 11 | x
CCC(C)(C)n1nnnc1C(c1ccc(OC)c(OC)c1)N1CCN(c2ccc(OC)cc2)CC1 (stereo not given) | n | n | n | n | 59.2
CC(=O)c1cccc(S(=O)(=O)NC2CC2)c1 | n | n | n | n | n
CCOC(=O)c1c(NC(=O)C2COc3ccccc3O2)sc(C(C)=O)c1C (stereo not given) | n | n | n | n | n
Cc1ccc(-c2cc(C(F)(F)F)n3nc(C(=O)Nc4c(C)n(C)n(-c5ccccc5)c4=O)cc3n2)cc1 | x | n | n | n | n
CC(=O)c1c(C(C)=O)c(C)n(NC(=O)c2cccnc2)c1C | n | n | 46 | n | n
CCOC(=O)c1ccc(NC(=O)C(C)N2C(=O)c3ccccc3C2=O)cc1 (stereo not given) | n | n | 27 | n | n
Cn1cnnc1SCC(=O)NN(c1ccccc1)c1ccccc1 | 27[artifact] | n | n | n | n
CCOC(=O)C(C)(C)N(Cc1cccc(C)c1)S(=O)(=O)c1ccc(Cl)c([N+](=O)[O-])c1 | n | n | n | 11.1 | n
C=CCn1c(=NC(=O)c2sc3ccccc3c2Cl)sc2cc(S(N)(=O)=O)ccc21 | n | n | n | n | n
Oc1ccccc1-c1nc(N2CCCC2)c2ccccc2n1 | n | n | n | n | n
CC(Sc1nc(-c2ccccc2)cs1)C(=O)Nc1ccc(Cl)cn1 (stereo not given) | n | n | n | 9.5 | n
Cc1ccc(-n2cc(C(=O)c3ccc4ccccc4c3O)cn2)cc1 | x | n | n | 8.5 | n
CC1(CCc2ccccc2)NC(=S)N(c2ccccc2)N1 (stereo not given) | n | 96 | n | n | n
CC(C)N1CCC(N2CCN(C3CCCCCC3)CC2CCO)CC1 (stereo not given) | x | x | x | n | x
COc1ccc2c(c1)OC1(C)CC2C(C(=O)c2ccccc2OC)C(=O)N1 (stereo not given) | x | n | n | n | 31
O=c1cc(-c2ccncc2)oc2ccccc12 | n | 46 | n | n | n
CC(C)(C)c1ccc(C(=O)CS(=O)(=O)c2ccccc2)cc1 | x | n | n | n | 48
O=C1CN=CN=CN1c1ccc(Cl)cc1Cl | n | n | n | n | 45
O=C(Cc1ccccc1)N/N=C/c1ccc(-c2ccc([N+](=O)[O-])cc2)o1 | n | n | n | n | n
O=[N+]([O-])c1cc(C(F)(F)F)cc([N+](=O)[O-])c1NCc1cccnc1 | n | n | n | n | n
CCOC(=O)CSc1nc2ccc(NC(=O)CSc3nnnn3Cc3ccccc3)cc2s1 | x | n | x | 9.5 | n
SMILES | Phagocyt inh | Yeast growth inh | Yeast lifespan up | RAM network inh | Measles CPE
Cc1ccccc1OCC(=O)OCC(=O)NCc1cccs1 | n | n | n | n | n
O=C(O)c1cnn(-c2nc(-c3ccc(F)cc3)cs2)c1C(F)(F)F | x | x | x | n | x
C/C(CC(=O)NC12CC3CC(CC(C3)C1)C2)=N\NC(=O)c1ccc(C)cc1 | x | x | x | n | x
O=C(CC12CC3CC(CC(C3)C1)C2)NCC(c1ccc(F)cc1)N1CCOCC1 (stereo not given) | x | x | x | n | x
O=C(O)CCCCn1c(SCC(=O)Nc2ccccc2C(F)(F)F)nc2ccsc2c1=O | n | n | n | 8.7 | n
Oc1ccc(-c2n[nH]c(=S)n2-c2ccc3c(c2)OCCO3)c(O)c1 | n | n | n | n | 59.7
O=C(COC(=O)C1CCCC1)NCc1ccc(Cl)cc1 | x | x | x | n | x
CC(=O)Nc1cccc(-c2csc(Nc3ncccn3)n2)c1 | x | x | x | n | x
CCOC(=O)c1cc(-c2ccc(Cl)cc2)nc2onc(C)c12 | x | n | n | 9.8 | n
COc1cc(C(=O)Nc2cccc(-c3nc4cc(C)ccc4o3)c2)cc(OC)c1OC | n | n | n | 8.7 | n
CN1Cc2cccc3c2C(Cc2ccccc2S3)C1 (stereo not given) | n | n | n | n | n
CCCN1Cc2cccc(C(=O)N3CCN(c4ccc(OC)cc4)CC3)c2C1=O | x | x | x | n | x
COc1ccc2c(c1)C1CC(C)(NC(=O)C1S(=O)(=O)c1ccc(F)cc1)O2 (stereo not given) | n | n | n | n | 69
